The source made the active and inactive calls. No cut-off for these calls is given here.
These compounds were tested on Raji (assay: Cytotoxicity against human Raji cells after 48 hrs by MTT assay). Settings: not given.
Assay type: functional, cell-based
In short: (§1)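 Cells seeded at 5000 per well, left overnight, then exposed to compound at 0–50 μM for 48 h. MTT (20 μL of 2.5 mg mL−1) added for a further 4 h at 37 °C, formazan dissolved in DMSO, absorbance read at 570 nm. Quadruplicate wells, N > 2 determinations, mean IC50 taken as the concentration reducing cell number to 50%.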

Structure (SMILES) | IC50 [µM]
CCn1c(/C=C2\SC(=S)N(CC(=O)O)C2=O)nc2ccccc21 | 5.56
COc1ccc2c(c1)nc(/C=C1\SC(=S)N(CC(=O)O)C1=O)n2Cc1ccccc1F | 11.5
O=C(O)CN1C(=O)/C(=C/c2nc3ccccc3n2Cc2ccccc2)SC1=S | 3.86
O=C1NC(=S)S/C1=C\c1nc2ccccc2n1Cc1ccccc1F | 25.5
O=C(O)CN1C(=O)/C(=C/c2nc3ccccc3n2Cc2ccc(F)cc2)SC1=S | 1.77
O=C(O)CN1C(=O)/C(=C/c2nc3ccccc3n2Cc2ccc(F)cc2F)SC1=S | 8.96
CC[C@@]1(O)C(=O)OCc2c1cc1n(c2=O)Cc2cc3ccccc3nc2-1 [CAMPTOTHECIN] | 3.27
O=C(O)CN1C(=O)/C(=C/c2nc3ccccc3n2Cc2ccc(C(F)(F)F)cc2)SC1=S | 18.8
N#Cc1ccc(Cn2c(/C=C3\SC(=S)N(CC(=O)O)C3=O)nc3ccccc32)cc1 | 9.78
O=C(O)CN1C(=O)/C(=C/c2nc3ccccc3n2Cc2ccc(Cl)cc2)SC1=S | 11.4

Species: Homo sapiens
Experiment: Inhibition of human topoisomerase 2-mediated pBR322 DNA relaxation at 20 uM after 30 mins by agarose gel electrophoresis
Settings: not given

Structure (SMILES) | inhibition
CCn1c(/C=C2\SC(=S)N(CC(=O)O)C2=O)nc2ccccc21 | inactive
COc1ccc2c(c1)nc(/C=C1\SC(=S)N(CC(=O)O)C1=O)n2Cc1ccccc1F | inactive
O=C(O)CN1C(=O)/C(=C/c2nc3ccccc3n2Cc2ccccc2)SC1=S | Active
O=C1NC(=S)S/C1=C\c1nc2ccccc2n1Cc1ccccc1F | Active
O=C(O)CN1C(=O)/C(=C/c2nc3ccccc3n2Cc2ccc(F)cc2F)SC1=S | inactive

Results, then the compound that gave them:

inhibition | Structure (SMILES)
Active | O=C(O)CN1C(=O)/C(=C/c2nc3ccccc3n2Cc2ccc(F)cc2)SC1=S
Active | O=C(O)CN1C(=O)/C(=C/c2nc3ccccc3n2Cc2ccc(C(F)(F)F)cc2)SC1=S
inactive | N#Cc1ccc(Cn2c(/C=C3\SC(=S)N(CC(=O)O)C3=O)nc3ccccc32)cc1
Active | O=C(O)CN1C(=O)/C(=C/c2nc3ccccc3n2Cc2ccc(Cl)cc2)SC1=S

These compounds were tested on PC-3 (assay: Cytotoxicity against human PC3 cells after 48 hrs by MTT assay). Settings: PC-3, 48 h.
Assay type: functional, cell-based
In short: as §1

Structure (SMILES) | IC50 [µM]
CCn1c(/C=C2\SC(=S)N(CC(=O)O)C2=O)nc2ccccc21 | 3.25
COc1ccc2c(c1)nc(/C=C1\SC(=S)N(CC(=O)O)C1=O)n2Cc1ccccc1F | 24.7
O=C(O)CN1C(=O)/C(=C/c2nc3ccccc3n2Cc2ccccc2)SC1=S | 10.8
O=C1NC(=S)S/C1=C\c1nc2ccccc2n1Cc1ccccc1F | > 50
O=C(O)CN1C(=O)/C(=C/c2nc3ccccc3n2Cc2ccc(F)cc2)SC1=S | 4.86
O=C(O)CN1C(=O)/C(=C/c2nc3ccccc3n2Cc2ccc(F)cc2F)SC1=S | 21.7
CC[C@@]1(O)C(=O)OCc2c1cc1n(c2=O)Cc2cc3ccccc3nc2-1 [CAMPTOTHECIN] | 18.2
O=C(O)CN1C(=O)/C(=C/c2nc3ccccc3n2Cc2ccc(C(F)(F)F)cc2)SC1=S | 22.9
N#Cc1ccc(Cn2c(/C=C3\SC(=S)N(CC(=O)O)C3=O)nc3ccccc32)cc1 | 14.4
O=C(O)CN1C(=O)/C(=C/c2nc3ccccc3n2Cc2ccc(Cl)cc2)SC1=S | 9.67

These compounds were tested on HeLa (assay: Cytotoxicity against human HeLa cells after 48 hrs by MTT assay). Settings: not given.
Assay type: functional, cell-based
In short: as §1

Structure (SMILES) | IC50 [µM]
CCn1c(/C=C2\SC(=S)N(CC(=O)O)C2=O)nc2ccccc21 | 3.52
COc1ccc2c(c1)nc(/C=C1\SC(=S)N(CC(=O)O)C1=O)n2Cc1ccccc1F | 22.5
O=C(O)CN1C(=O)/C(=C/c2nc3ccccc3n2Cc2ccccc2)SC1=S | 22.7
O=C1NC(=S)S/C1=C\c1nc2ccccc2n1Cc1ccccc1F | 36.1
O=C(O)CN1C(=O)/C(=C/c2nc3ccccc3n2Cc2ccc(F)cc2)SC1=S | 13.9
O=C(O)CN1C(=O)/C(=C/c2nc3ccccc3n2Cc2ccc(F)cc2F)SC1=S | 26.1
CC[C@@]1(O)C(=O)OCc2c1cc1n(c2=O)Cc2cc3ccccc3nc2-1 [CAMPTOTHECIN] | > 50
O=C(O)CN1C(=O)/C(=C/c2nc3ccccc3n2Cc2ccc(C(F)(F)F)cc2)SC1=S | 21.4
N#Cc1ccc(Cn2c(/C=C3\SC(=S)N(CC(=O)O)C3=O)nc3ccccc32)cc1 | 16.3
O=C(O)CN1C(=O)/C(=C/c2nc3ccccc3n2Cc2ccc(Cl)cc2)SC1=S | 8.72

What follows are compounds tested on MDA-MB-231 (assay: Cytotoxicity against human MDA-MB-231 cells after 48 hrs by MTT assay). Settings: MDA-MB-231, 48 h.
Assay type: functional, cell-based
In short: as §1

Structure (SMILES) | IC50 [µM]
CCn1c(/C=C2\SC(=S)N(CC(=O)O)C2=O)nc2ccccc21 | 1.88
COc1ccc2c(c1)nc(/C=C1\SC(=S)N(CC(=O)O)C1=O)n2Cc1ccccc1F | 16.9
O=C(O)CN1C(=O)/C(=C/c2nc3ccccc3n2Cc2ccccc2)SC1=S | 1.82
O=C1NC(=S)S/C1=C\c1nc2ccccc2n1Cc1ccccc1F | 21.3
O=C(O)CN1C(=O)/C(=C/c2nc3ccccc3n2Cc2ccc(F)cc2)SC1=S | 2.62
O=C(O)CN1C(=O)/C(=C/c2nc3ccccc3n2Cc2ccc(F)cc2F)SC1=S | 11.5
CC[C@@]1(O)C(=O)OCc2c1cc1n(c2=O)Cc2cc3ccccc3nc2-1 [CAMPTOTHECIN] | 16.4
O=C(O)CN1C(=O)/C(=C/c2nc3ccccc3n2Cc2ccc(C(F)(F)F)cc2)SC1=S | 12.5
N#Cc1ccc(Cn2c(/C=C3\SC(=S)N(CC(=O)O)C3=O)nc3ccccc32)cc1 | 11.2
O=C(O)CN1C(=O)/C(=C/c2nc3ccccc3n2Cc2ccc(Cl)cc2)SC1=S | 5.58

These compounds were tested on HL-60 (assay: Cytotoxicity against human HL60 cells after 48 hrs by MTT assay). Settings: HL-60, 48 h.
Assay type: functional, cell-based
In short: as §1

Structure (SMILES) | IC50 [µM]
CCn1c(/C=C2\SC(=S)N(CC(=O)O)C2=O)nc2ccccc21 | 2.12
COc1ccc2c(c1)nc(/C=C1\SC(=S)N(CC(=O)O)C1=O)n2Cc1ccccc1F | 3.41
O=C(O)CN1C(=O)/C(=C/c2nc3ccccc3n2Cc2ccccc2)SC1=S | 0.96
O=C1NC(=S)S/C1=C\c1nc2ccccc2n1Cc1ccccc1F | 8.42
O=C(O)CN1C(=O)/C(=C/c2nc3ccccc3n2Cc2ccc(F)cc2)SC1=S | 1.42
O=C(O)CN1C(=O)/C(=C/c2nc3ccccc3n2Cc2ccc(F)cc2F)SC1=S | 6.52
CC[C@@]1(O)C(=O)OCc2c1cc1n(c2=O)Cc2cc3ccccc3nc2-1 [CAMPTOTHECIN] | 0.42
O=C(O)CN1C(=O)/C(=C/c2nc3ccccc3n2Cc2ccc(C(F)(F)F)cc2)SC1=S | 3.56
N#Cc1ccc(Cn2c(/C=C3\SC(=S)N(CC(=O)O)C3=O)nc3ccccc32)cc1 | 7.64
O=C(O)CN1C(=O)/C(=C/c2nc3ccccc3n2Cc2ccc(Cl)cc2)SC1=S | 2.65

What follows are compounds tested on A549 (assay: Cytotoxicity against human A549 cells after 48 hrs by MTT assay). Settings: A549, 48 h.
Assay type: functional, cell-based
In short: as §1

Structure (SMILES) | IC50 [µM]
CCn1c(/C=C2\SC(=S)N(CC(=O)O)C2=O)nc2ccccc21 | 9.44
COc1ccc2c(c1)nc(/C=C1\SC(=S)N(CC(=O)O)C1=O)n2Cc1ccccc1F | 18.4
O=C(O)CN1C(=O)/C(=C/c2nc3ccccc3n2Cc2ccccc2)SC1=S | 8.76
O=C1NC(=S)S/C1=C\c1nc2ccccc2n1Cc1ccccc1F | > 50
O=C(O)CN1C(=O)/C(=C/c2nc3ccccc3n2Cc2ccc(F)cc2)SC1=S | 3.57
O=C(O)CN1C(=O)/C(=C/c2nc3ccccc3n2Cc2ccc(F)cc2F)SC1=S | 12.8
CC[C@@]1(O)C(=O)OCc2c1cc1n(c2=O)Cc2cc3ccccc3nc2-1 [CAMPTOTHECIN] | 2.21
O=C(O)CN1C(=O)/C(=C/c2nc3ccccc3n2Cc2ccc(C(F)(F)F)cc2)SC1=S | 25.3
N#Cc1ccc(Cn2c(/C=C3\SC(=S)N(CC(=O)O)C3=O)nc3ccccc32)cc1 | 26.6
O=C(O)CN1C(=O)/C(=C/c2nc3ccccc3n2Cc2ccc(Cl)cc2)SC1=S | 17.5

The compounds below were run against T1, DNA topoisomerase 1 (Homo sapiens) (UniProt P11387) (assay: Inhibition of topoisomerase 1 (unknown origin)-mediated pBR322 DNA relaxation at 50 uM after 30 mins by agarose gel electrophoresis). Settings: not given.
T1 sequence (whole entry): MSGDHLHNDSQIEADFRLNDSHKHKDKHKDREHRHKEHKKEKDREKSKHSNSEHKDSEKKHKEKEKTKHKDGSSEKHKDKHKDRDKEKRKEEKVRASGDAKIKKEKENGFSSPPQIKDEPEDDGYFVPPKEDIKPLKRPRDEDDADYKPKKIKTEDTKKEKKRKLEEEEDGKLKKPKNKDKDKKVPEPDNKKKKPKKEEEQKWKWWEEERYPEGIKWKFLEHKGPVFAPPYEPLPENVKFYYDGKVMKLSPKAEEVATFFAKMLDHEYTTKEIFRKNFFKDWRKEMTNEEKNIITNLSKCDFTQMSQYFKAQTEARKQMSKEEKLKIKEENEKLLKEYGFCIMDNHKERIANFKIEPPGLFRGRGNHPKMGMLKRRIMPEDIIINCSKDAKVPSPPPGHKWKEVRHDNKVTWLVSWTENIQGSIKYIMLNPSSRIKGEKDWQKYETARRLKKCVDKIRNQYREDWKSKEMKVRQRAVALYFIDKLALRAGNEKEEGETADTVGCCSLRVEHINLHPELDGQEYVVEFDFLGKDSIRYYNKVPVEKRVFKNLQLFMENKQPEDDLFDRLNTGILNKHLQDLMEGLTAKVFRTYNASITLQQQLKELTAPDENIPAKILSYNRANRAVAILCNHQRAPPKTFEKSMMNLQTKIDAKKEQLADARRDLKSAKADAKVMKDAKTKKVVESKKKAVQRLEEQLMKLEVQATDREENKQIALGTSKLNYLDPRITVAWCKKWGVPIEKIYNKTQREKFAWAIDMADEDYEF
In short: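 Topo I relaxation of pBR322 with compound at 30 min, 37 °C, camptothecin positive control. Stopped with SDS/bromophenol blue/glycerol dye, run on 1% agarose in TAE for 1.5 h, Ged Red stained, UV visualized.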

Structure (SMILES) | inhibition
CCn1c(/C=C2\SC(=S)N(CC(=O)O)C2=O)nc2ccccc21 | inactive
COc1ccc2c(c1)nc(/C=C1\SC(=S)N(CC(=O)O)C1=O)n2Cc1ccccc1F | inactive
O=C(O)CN1C(=O)/C(=C/c2nc3ccccc3n2Cc2ccccc2)SC1=S | inactive
O=C1NC(=S)S/C1=C\c1nc2ccccc2n1Cc1ccccc1F | inactive
O=C(O)CN1C(=O)/C(=C/c2nc3ccccc3n2Cc2ccc(F)cc2F)SC1=S | inactive

Other lines, results leading:

inhibition | Structure (SMILES)
inactive | O=C(O)CN1C(=O)/C(=C/c2nc3ccccc3n2Cc2ccc(F)cc2)SC1=S
inactive | O=C(O)CN1C(=O)/C(=C/c2nc3ccccc3n2Cc2ccc(C(F)(F)F)cc2)SC1=S
inactive | N#Cc1ccc(Cn2c(/C=C3\SC(=S)N(CC(=O)O)C3=O)nc3ccccc32)cc1
inactive | O=C(O)CN1C(=O)/C(=C/c2nc3ccccc3n2Cc2ccc(Cl)cc2)SC1=S

Species: Homo sapiens
Experiment: Inhibition of human topoisomerase 2-mediated pBR322 DNA relaxation at 50 uM after 30 mins by agarose gel electrophoresis
Settings: not given
In short: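 Relaxation of 200 ng supercoiled pBR322 by 1 U Topo II (TopoGEN) in 20 μL buffer: 50 mM Tris-HCl pH 8.0, 150 mM NaCl, 10 mM MgCl2, 2 mM ATP, 0.5 mM DTT, 30 μg/mL BSA. Incubated 30 min at 37 °C, stopped with sarcosyl/glycerol dye. Products run on 1% agarose in TAE (1.5 h, 75 V), Ged Red stained, UV imaged; etoposide positive control.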

Structure (SMILES) | inhibition
CCn1c(/C=C2\SC(=S)N(CC(=O)O)C2=O)nc2ccccc21 | Active
COc1ccc2c(c1)nc(/C=C1\SC(=S)N(CC(=O)O)C1=O)n2Cc1ccccc1F | Active
O=C(O)CN1C(=O)/C(=C/c2nc3ccccc3n2Cc2ccccc2)SC1=S | Active
O=C(O)CN1C(=O)/C(=C/c2nc3ccccc3n2Cc2ccc(F)cc2F)SC1=S | Active

From ChEMBL document CHEMBL4257549, “Design, synthesis and biological evaluation of benzimidazole-rhodanine conjugates as potent topoisomerase II inhibitors” (Medchemcomm, 2018)
